High-throughput results (PubChem)
L major viab: inhibitors of Leishmania major promastigote growth. Leishmania major promastigotes, resazurin fluorescence viability. AID 1063. inhibition, % at 10 µM. hit rate 9% among 200,000; in the data active = inhibition above about 50%;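 note: promastigotes grown with compound for 44 hours at 28 °C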
NALP3 yeast inh: NALP3 inhibition in yeast. Yeast reconstituted NLRP3/ASC/caspase-1, beta-gal luminescence, 24 h. hit rate 0.39% among 330,000. inhibition, % at 10 µM;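 active = inhibition of 50% or more; inactive = inhibition below 50%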;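 note: plate controls were induced DMSO wells for no effect and uninduced yeast grown without galactose for full effect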
T cruzi inh: T. cruzi replication inhibition | T. cruzi beta-gal in NIH3T3, luminescence, 90 h | inhibition, % (test concentration not listed) | hit rate 1.4% among 300,000 | AID 1885;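 active = mean inhibition across valid replicates above about 55%, limit read from the data; inconclusive = mean below that limit but half or more replicates reach it; inactive = mean below it, under half of replicates reach it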;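 note: signal also drops with host cell toxicity which is not excluded here; 0% = plate median of DMSO wells and 100% = zero luminescence signal; higher percent means less beta-gal luminescence so fewer parasites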
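Assay system: NIH/3T3 fibroblasts plus reporter T. cruzi. Amount: NIH/3T3 cells, 5,000 per well. Buffer or medium: DMEM, 2% fetal bovine serum. Doses: compound pinned at 50 nL/well, DMSO. Schedule: ≥90 h infection period, 3 h prior cell attachment. Signal: luminescent β-galactosidase signal after 60 min lysis. Read-out: parasite load inhibition, %.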
NALP1 yeast inh: blocks the NALP1 inflammasome reconstituted in yeast | S. cerevisiae NALP1/ASC/caspase-1 growth, X-gal OD620, 72 h | inhibition, % at 10 µM | hit rate 0.61% among 280,000 | AID 2071; in the data active = inhibition mostly above about 24%, no sharp cut-off; inactive = mostly below about 32%
Calb FLC: affects C. albicans growth with fluconazole. growth inhibition, % (concentration not given with the values). C. albicans CaCi-2 + fluconazole, Alamar Blue growth, 48 h. AID 1979. hit rate 0.57% among 300,000;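 active = growth inhibition above about 58% in most replicates, limit read from the data, passing the limit was not always enough; inconclusive = exactly half the replicates above a set limit; inactive = most replicates below a set limit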;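 note: all wells also contain fluconazole at 8 µg/ml as a sub-toxic cotreatment; 0% = median of DMSO wells and 100% = median of geldanamycin control wells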
PolyA inhibitor: inhibitors of polyadenylation in S. cerevisiae; S. cerevisiae SKY197-pL101 polyadenylation reporter, beta-gal luminescence; efflux-impaired pdr1/pdr3 knockout yeast; score 100 = 6 SD above DMSO; activity score, % at 12 µM; hit rate 0.02% among 300,000; AID 1875;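 active = lowest replicate activity score at least 50, where 100 means six control SD above control mean; inconclusive = lowest score under 50 but half or more replicates reach 50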;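 note: yeast exposed to compound for 9 h at 30 °C; higher score means more reporter readthrough which indicates perturbed polyadenylation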
The depositor's hits bear a star; u = inconclusive; x = no result given. Only a selection was taken, and hits are over-represented in it overall.

SMILES	L major viab	NALP3 yeast inh	T cruzi inh	NALP1 yeast inh	Calb FLC	PolyA inhibitor
O=C(CSc1ncn[nH]1)Nc1ccc2c(c1)CCC2	-4.1	13.6	-4.5	24.9	-14.8	5.9
CC(=O)N1CCN(C(=O)CSc2nc3c(cnn3-c3ccccc3)c(=O)[nH]2)CC1	9.3	6.8	-13.9	x	3.4	-2.2
CCc1c(O)c(/C(C)=N\O)c(=O)n(-c2ccccc2)c1-c1ccccc1	67.3*	-7.5	-10.1	9.2	u	-19.6
COc1ccc(C2(C(=O)NCc3ccco3)CCCC2)cc1OC	-3.0	12.2	-5.4	-0.6	-36.5	1.4
N#Cc1ccccc1S(=O)(=O)Nc1ccc2c(c1)OCCO2	x	11.3	0.2	13.9	-4.6	-5.2
COc1ccccc1Cc1nc2ccccc2n1S(=O)(=O)c1ccc(Cl)cc1	75.5*	7.9	-33.1	25.0	23.4	-8.7
O=C(Oc1ccccc1)c1cccc2cccnc12	94.3*	28.3	1.3	-9.4	15.0	3.6
COc1cccc(NC(=O)C(=O)NCCC2CCCCN2S(=O)(=O)c2ccccc2)c1 (configuration not stated)	x	20.6	7.0	x	11.3	-25.3
COc1cc(C2C(C#N)=C(N)OC3=C2C(=O)CC(C)(C)C3)ccc1OC(=O)N1CCOCC1 (configuration not stated)	-5.4	5.6	-4.1	x	-12.5	-1.9
C1=C(CCNc2ncnc3c2[nH]c2ccccc23)CCCC1	97.8*	x	x	44.1	x	x
O=C(OCCN1C(=O)c2cccc3c(N4CCOCC4)ccc(c23)C1=O)c1cc(Cl)cc(Cl)c1	71.0*	x	x	19.2	x	x
O=C(O)c1ccc(COc2ccccc2Cl)cc1	-3.5	-14.7	4.6	21.7	16.6	-22.2
CCN1C(=O)c2cccc3c(S(=O)(=O)NCCc4c[nH]c5ccccc45)ccc1c23	98.8*	18.1	-42.6	1.4	38.0	-20.4
COc1cccc(-c2ccc3nnc(SCC(=O)Nc4ccc(NC(C)=O)cc4)n3n2)c1	x	18.5	3.1	x	-0.9	8.0
Cc1ccccc1OCCNC(=O)c1ccccc1Sc1ccccc1C#N	12.9	13.9	37.2	8.6	2.2	-4.2
CC1=CC2=NC(=O)CC(C)(C(=O)N(CC(=O)NC(C)C)C3CCCC3)N2C=C1 (configuration not stated)	-10.1	15.6	-3.8	0.7	-14.7	6.2
CC1CN(CC(O)COc2ccc(C(=O)c3ccccc3)cc2)CC(C)O1 (configuration not stated)	79.0*	7.6	2.3	13.8	-1.3	-8.1
COC1CCN(Cc2c(C(=O)N3CCN(C4CCCCC4)CC3)nc3ccccn23)CC1	x	5.5	59.0*	17.1	-2.4	4.7
COc1ccccc1OCC#CCNC1CCCCC1C (configuration not stated)	77.7*	20.4	-0.1	9.7	-7.6	19.3
Cc1cc(C)cc(OCC(O)CN2CC(C)OC(C)C2)c1 (configuration not stated)	x	28.7	7.2	16.1	3.4	-16.0
COc1cc(/C=C2\SC(=S)NC2=O)ccc1OS(=O)(=O)c1ccccc1	62.8*	-17.7	-23.3	2.2	29.1	-14.5
Nc1nc(SCC(=O)NCCO)nc2sc3c(c12)CCCC3	8.0	3.8	5.7	-13.7	-4.2	-11.7
CCN(CCCNC(=O)C1CCN(S(=O)(=O)c2cnc[nH]2)CC1)c1cccc(C)c1	-4.6	-0.7	3.5	10.8	20.8	20.0
COCCOC(=O)c1[nH]c2c(c1C)C(=O)CC(c1cccs1)C2 (configuration not stated)	11.5	x	8.4	-5.2	0.1	7.1
CC(C)CN1C(=O)N(c2ccc(Cl)cc2)C(C)(O)CC1(C)C (configuration not stated)	x	11.2	-3.0	8.9	-5.7	-3.9
SMILES	L major viab	NALP3 yeast inh	T cruzi inh	NALP1 yeast inh	Calb FLC	PolyA inhibitor
Cc1cc(C)cc(OCCn2ccnc2)c1	x	11.2	-21.2	x	0.0	-17.3
CCOc1ccc(/C=N/NC(=O)c2ccc(F)cc2)cc1CN1CC2CC(C1)c1cccc(=O)n1C2 (configuration not stated)	x	17.7	x	x	x	x
CN(C)CCCNc1ccc(-c2cc(Nc3cccc(Cl)c3)ncn2)cn1	x	8.1	48.6	x	-11.5	0.6
COc1ccc(Cl)cc1Nc1nc(-c2cccnc2)cs1	x	12.0	55.8*	-15.7	11.9	-13.9
Cc1ccc(C(=O)N/C(=C\c2ccco2)C(=O)NCCc2c[nH]c3ccccc23)cc1	8.0	10.0	-10.1	18.7	18.7	3.2
CCCCCn1nc(C(=O)N2CCc3ccccc32)c2ccccc2c1=O	x	3.9	x	x	x	x
Fc1cccc(Cl)c1CNc1ccc(N2CCCC2)cc1	17.1	14.4	94.4*	9.5	7.2	-18.0
CCOc1ccc(CCNC(=O)COC(=O)c2ccccc2O)cc1OCC	81.6*	10.8	-4.1	13.7	0.5	-13.4
CCC1(CC)C(=O)C2=C3C1[C@H](C(=O)OC)C=C(C(=O)OC)C[C@H]3n1c(=O)n(-c3ccccc3)c(=O)n1[C@H]2C (some centres not stated)	x	4.2	7.9	x	-3.3	-4.9
O=C(Oc1cccc2ccccc12)c1ccco1	8.8	4.9	-10.5	-0.4	1.6	9.3
CCOc1ccc(NS(=O)(=O)c2cc(NC(=O)c3cccc(C)c3)ccc2Cl)cc1	99.2*	13.3	51.7	14.2	15.6	2.1
COc1cc(N(C(=O)Cc2cccs2)C(C(=O)NC2CCCCC2)c2ccc(C)cc2)ccc1-n1cnnn1 (configuration not stated)	63.2*	-11.4	10.4	17.3	8.8	-3.3
CC(=O)Nc1cccc(NC(=O)c2cc(-c3cccnc3)nc3ccc(Br)cc23)c1	-0.9	-1.2	-6.2	21.6	16.5	10.0
Cc1cc(N2CCOCC2)ccc1/C=C\[N+](=O)[O-]	69.6*	-3.0	12.8	75.1	-34.1	-0.7
CN(Cc1c(F)cccc1Cl)C(=O)C1CC(=O)N(CCc2ccccc2)C1 (configuration not stated)	3.0	6.5	0.1	-9.3	-0.6	-4.5
Cc1cccc2nc(CSc3nc4ccccc4o3)cn12	64.4*	38.2	-0.1	25.3	-5.8	-29.0
O=C(N/N=C(\c1ccccc1)c1ccccn1)c1cccc([N+](=O)[O-])c1	100.2*	38.2	57.9*	-15.2	113.0*	-76.2
O=C(COc1ccccc1Cl)N1CCNC1=O	x	4.2	x	x	x	x
CCOC(=O)C1(CCOc2ccccc2)CCN(Cc2cccc(OCCO)c2)CC1	x	18.8	7.9	23.6	-17.5	-4.9
Cc1[nH]nc2c1C(c1ccsc1C)C(C#N)=C(N)O2 (configuration not stated)	77.4*	2.2	-2.1	-7.9	2.1	8.3
O=C1Nc2ccc(Br)cc2C1=Nc1ccc(-c2nnc3n2CCCCC3)cc1	74.2*	25.0	5.8	-0.1	7.7	1.2
O=C(CN1C(=O)COc2ccccc21)NCCN1CCC(Cc2ccccc2)CC1	67.0*	-0.5	44.6	2.0	-3.3	-1.1
